{"data": "Published values gathered from unrelated publications", "FGFR4": "Fibroblast growth factor receptor 4 (FGFR4, Homo sapiens, UniProt P22455)", "note": "Lines come from different studies, so protocols differ."}
{"Compound": "Cc1cc(-n2nc(Cc3cc(F)cc(C(F)(F)F)c3)nc2C)ccc1C(N)=O", "target": "FGFR4", "read-out": "cell-free assay", "method": "competition with immobilised ligand", "tested at": "1 µM", "measurement": "remaining binding", "value": "100%"}
{"Compound": "CC(C)(C)c1nc(-c2cccc(NS(=O)(=O)c3c(F)cccc3F)c2F)c(-c2ccnc(N)n2)s1", "target": "FGFR4", "read-out": "enzyme activity", "mode": "inhibitor", "method": "radiometric", "tested at": "1 µM", "measurement": "remaining activity", "value": "93%"}
{"Compound": "Nc1ncnc2occ(-c3ccc(NC(=O)Nc4cc(C(F)(F)F)ccc4F)cc3)c12", "target": "FGFR4", "read-out": "cell-free assay", "tested at": "20 µM", "measurement": "remaining signal", "value": "0.1%"}
{"Compound": "Cc1cc(NC(=O)c2cccc3cc(-c4cccc5[nH]nc(N)c45)ccc23)ccc1F", "target": "FGFR4", "read-out": "enzyme activity", "mode": "inhibitor", "tested at": "0.1 µM", "measurement": "activity vs control", "value": "101%"}
{"Compound": "Cc1ccc(C(=O)NCc2ccsc2)cc1C#Cc1cn(C(C)C)c2ncnc(N)c12", "target": "FGFR4", "read-out": "enzyme activity", "mode": "inhibitor", "tested at": "1 µM", "measurement": "activity vs control", "value": "99%"}
{"Compound": "CNC(=O)c1cc(Oc2ccc(NC(=O)Nc3ccc(Cl)c(C(F)(F)F)c3)cc2)ccn1", "target": "FGFR4", "read-out": "enzyme activity", "mode": "inhibitor", "tested at": "0.3 µM", "measurement": "inhibition", "value": "2%"}
{"Compound": "NS(=O)(=O)c1cc(NC(=O)C2(c3ccccc3Cl)CC2)ccc1Oc1cccc(Cl)c1", "target": "FGFR4", "read-out": "cell-free assay", "method": "competition with immobilised ligand", "tested at": "1 µM", "measurement": "remaining binding", "value": "100%"}
{"Compound": "O=C1Nc2ccc(Cl)cc2C1=Cc1cc(Cl)c(O)c(Cl)c1", "target": "FGFR4", "read-out": "cell-free assay", "tested at": "0.5 µM", "measurement": "remaining signal", "value": "98%"}
{"Compound": "COc1cc2ncnc(Nc3ccc(Oc4ccccc4)cc3C)c2cc1OC", "target": "FGFR4", "read-out": "enzyme activity", "mode": "inhibitor", "tested at": "1 µM", "measurement": "inhibition", "value": "-3%"}
{"Compound": "O=C(Nc1cnn(-c2csc(C(=O)NC3COC3)c2)c1)Nc1ccccc1Cl", "target": "FGFR4", "read-out": "enzyme activity", "mode": "inhibitor", "tested at": "5 µM", "measurement": "remaining activity", "value": "88.2%"}
{"Compound": "CCCS(=O)(=O)Nc1ccc(F)c(C(=O)c2c[nH]c3ncc(-c4ccc(Cl)cc4)cc23)c1F", "target": "FGFR4", "read-out": "enzyme activity", "mode": "inhibitor", "tested at": "1 µM", "measurement": "inhibition", "value": "< 10%"}
{"Compound": "C[C@@]1(Cc2ccc(C#N)cc2)C(=O)N(c2cc(Cl)cc(Cl)c2)c2ncc(C(=O)NC3(c4nc(C5CCC5)no4)CC3)n21", "target": "FGFR4", "read-out": "cell-free assay", "method": "competition with immobilised ligand", "tested at": "1 µM", "measurement": "remaining binding", "value": "96%"}
{"Compound": "Cc1ccc(C(=O)Nc2ccc(CN3CCN(C)CC3)c(C(F)(F)F)c2)cc1C#Cc1cnc2cccnn12", "target": "FGFR4", "read-out": "cell-free assay", "tested at": "23.5 nM", "measurement": "remaining signal", "value": "49%"}
{"Compound": "CNc1cccc2cc(C(=O)Nc3ccc(C(=O)O)cc3)c(=O)[nH]c12", "target": "FGFR4", "read-out": "enzyme activity", "mode": "inhibitor", "tested at": "10 µM", "measurement": "inhibition", "value": "2.6%"}
{"Compound": "CN(C)C(=O)Cn1cc(-c2nc(C3(c4ccc(-c5cnc(N)nc5)cc4)CC3)no2)cn1", "target": "FGFR4", "read-out": "cell-free assay", "method": "competition with immobilised ligand", "tested at": "1 µM", "measurement": "remaining binding", "value": "100%"}
{"Compound": "CC/C(=N\\NC(=O)NCc1cccc(O)c1)c1ccc(O)c(C)c1O", "target": "Fibroblast growth factor receptor 4 (FGFR4, Homo sapiens, UniProt P22455, V550L)", "read-out": "enzyme activity", "mode": "inhibitor", "tested at": "0.1 µM", "measurement": "inhibition", "value": "3.5%"}
{"Compound": "N#CCCc1ccc2c(c1)-c1[nH]c3ccc([N+](=O)[O-])cc3c1CC(=O)N2", "target": "FGFR4", "read-out": "cell-free assay", "tested at": "0.5 µM", "measurement": "remaining signal", "value": "89.1%"}
{"Compound": "COc1cc(-c2cn(C3CCc4c(F)cccc4N(CC(F)(F)F)C3=O)nn2)ccc1-n1cnc(C)c1 (centres unmarked)", "target": "FGFR4", "read-out": "cell-free assay", "method": "competition with immobilised ligand", "tested at": "1 µM", "measurement": "remaining binding", "value": "100%"}
{"Compound": "COc1cc(Cl)c(C(=O)N[C@@H](CN[C@H]2CC[C@@H](N)CC2)Cc2ccc(C#N)cc2)cc1-c1ccc(CN[C@H](C)c2ccc(C)cc2)o1", "target": "FGFR4", "read-out": "enzyme activity", "mode": "inhibitor", "tested at": "1 µM", "measurement": "remaining activity", "value": "96%"}
{"Compound": "O=C(Nc1cccnn1)N1CCC(=Cc2cccc(Oc3ccc(C(F)(F)F)cn3)c2)CC1", "target": "FGFR4", "read-out": "cell-free assay", "method": "competition with immobilised ligand", "tested at": "1 µM", "measurement": "remaining binding", "value": "100%"}
{"Compound": "CCN(CC)CCNC(=O)c1c(C)[nH]c(/C=C2\\C(=O)Nc3ccc(F)cc32)c1C", "target": "FGFR4", "read-out": "enzyme activity", "mode": "inhibitor", "tested at": "10 µM", "measurement": "inhibition", "value": "30%"}
{"Compound": "Cc1ccc(Nc2nccc(N(C)c3ccc4c(C)n(C)nc4c3)n2)cc1S(N)(=O)=O", "target": "FGFR4", "read-out": "cell-free assay", "tested at": "0.5 µM", "measurement": "remaining signal", "value": "68.3%"}
{"Compound": "CS(=O)(=O)N1CCCC(NC(=O)[C@H](CCC2CCCCC2)NC(=O)c2ccc(CNC(=O)c3cnc4ccccn34)cc2)C1 (some centres unmarked)", "target": "FGFR4", "read-out": "cell-free assay", "method": "competition with immobilised ligand", "tested at": "0.1 µM", "measurement": "remaining binding", "value": "100%"}
